Results taken from ChEMBL document CHEMBL4680167, “Synthesis and SARs of dopamine derivatives as potential inhibitors of influenza virus PA endonuclease” (Eur J Med Chem, 2020).

Assays:
[1] = tested on: Influenza A virus; assay: Antiviral activity against Influenza A virus (A/WSN/1933(H1N1)) infected in dog MDCK cells assessed as reduction in virus-induced cytopathic effect incubated for 48 hrs by MTT assay; format: functional, organism-based
In short: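 MDCK cells (DMEM, 10% FBS, 37 °C, 5% CO2) were seeded overnight and infected with 100 TCID50 (MOI 3.5×10^-3) of A/WSN/33 for 1 h. Compounds were added at increasing concentrations and cells were cultured about 48 h in FBS-free medium with 0.6 µg/mL TPCK-trypsin. Read-out was MTT, formazan dissolved in DMSO, A570, with CPE checked by microscopy. Triplicates; EC50 is the concentration giving 50% cell protection.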

[2] = Cytotoxicity against dog MDCK cells assessed as reduction in cell viability incubated for 48 hrs by MTT assay; format: cell-based, Canis lupus familiaris
In short: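 Uninfected MDCK cells were seeded overnight, then exposed to increasing compound concentrations or 0.1% DMSO blank for 48 h. Viability was read by MTT; CC50 is the concentration killing 50% of cells.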

[3] = Selectivity index, ratio of CC50 for dog MDCK cells to EC50 for Influenza A virus (A/WSN/1933(H1N1)) infected in dog MDCK cells; format: toxicity, cell-based; settings: read-out: Ratio CC50/EC50
[4] = Inhibition of recombinant Influenza A virus (A/USA:Huston/AA/1945 H1N1)) N-terminal His6-tagged PA endonuclease using 6FAM-TGGCAATATCAGCTCCACA-MGBN DNA probe as substrate by TR-FRET assay
In short: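 Recombinant PA_N cleavage was followed by FRET on a TaqMan-like probe: 5'-FAM, 19 nucleotides, 3'-MGBNFQ quencher, excitation 492 nm. Cleavage frees FAM fluorescence. Percentage inhibition was plotted against log compound concentration; mean ± SD of eleven independent experiments.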

[5] = (§1) Binding affinity to recombinant Influenza A virus (A/USA:Huston/AA/1945 H1N1)) N-terminal His6-tagged PA endonuclease assessed as dissociation constant by SPR analysis
In short: (§2)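 For SPR, compounds were printed in 5 repeats on a photo-cross-linker chip. The surface was primed with HBS-EP (10 mM HEPES pH 7.0, 150 mM NaCl, 3 mM EDTA, 0.005% P20), then with running buffer (PBS, 5% DMSO). PA_N at 10, 20, 40, 80 and 160 nM in running buffer was injected 600 s at 0.5 µL/s, followed by 360 s dissociation.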

[6] = tested on: Influenza A virus; assay: as §1; in short: as §2

SMILES	EC50 [1] [µM]	CC50 at 48 h [2] [µM]	selectivity ratio [3]	EC50 [4] [µM]	Kd [5] [µM]	Activity [6]
CCC(CC)[C@H](NC(C)=O)[C@@H]1[C@H](O)[C@@H](C(=O)O)C[C@H]1NC(=N)N [PERAMIVIR ANHYDROUS]	5.26	> 200	> 38	–	–	–
O=C(c1ccc(O)c(O)c1)N1CCc2cc(O)c(O)cc2C1	3.1	133	43	0.577	–	–
O=C(Cc1ccc(O)c(O)c1)N1CCc2cc(O)c(O)cc2C1	2.58	151	58.5	0.489	0.0942	Dose-dependent effect
O=C(NCCc1ccc(O)c(O)c1)c1ccccc1O	> 30	–	–	–	–	–
O=C(NCCc1ccc(O)c(O)c1)c1ccc(O)cc1	12.7	> 200	> 25.2	–	–	–
O=C(CCc1ccc(O)c(O)c1)NCCc1ccc(O)c(O)c1	4.94	> 200	> 64.8	0.842	–	–
O=C(NCCc1ccc(O)c(O)c1)c1cccc(O)c1O	> 30	–	–	–	–	–
O=C(O[C@@H]1Cc2c(O)cc(O)cc2O[C@@H]1c1cc(O)c(O)c(O)c1)c1cc(O)c(O)c(O)c1 [EPIGALOCATECHIN GALLATE]	28.9	> 200	> 6.9	6.45	0.956	–
O=C(NCCc1ccc(O)c(O)c1)c1cccc(O)c1	13.1	> 200	> 15.3	–	–	–
Oc1ccc(CCNC(=S)Cc2ccc(O)c(O)c2)cc1O	7.01	> 200	> 45.7	1.29	–	–
O=C(NCCc1ccc(O)c(O)c1)c1ccc(O)c(O)c1	10.2	154	15	–	–	–
O=C1c2cc(=O)ccn2N([C@@H]2c3ccccc3SCc3c2ccc(F)c3F)[C@@H]2COCCN12	–	–	–	–	0.000208	–
O=C(NCCc1ccc(O)c(O)c1)c1cc(O)c(O)c(O)c1	> 30	–	–	–	–	–
O=C(Cc1ccc(O)c(O)c1)NCCc1ccc(O)c(O)c1	2.46	> 200	> 81.3	0.312	0.0263	Dose-dependent effect
O=C(Cc1ccc(O)c(O)c1)OCCc1ccc(O)c(O)c1 [BLAPSIN A]	> 30	–	–	–	–	–
O=C(CCc1ccc(O)c(O)c1)N1CCc2cc(O)c(O)cc2C1	18.6	197	10.6	–	–	–
